In ChEMBL document CHEMBL1138928, “Toward orthopoxvirus countermeasures: a novel heteromorphic nucleoside of unusual structure” (J Med Chem, 2006):

Key:
Cowpox virus [1] = assay: Antiviral activity against cowpox virus in HFF cells by plaque reduction assay; format: functional, organism-based
Vaccinia virus = assay: Antiviral activity against vaccinia virus in HFF cells by plaque reduction assay; format: functional, organism-based; details: Orthopoxvirus vaccinia
Cowpox virus [2] = assay: Antiviral activity against TK- cowpox virus TK:GFP lacZ in HFF cells; format: functional, organism-based
HFF = assay: Cytotoxicity against HFF cells by neutral red uptake assay; format: functional; details: Homo sapiens
Method in brief: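 Uninfected HFF cells are incubated with various drug concentrations for 7 days at 37 °C. Viability is read by Neutral Red uptake. CC50 is the concentration that reduces uptake by 50%.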

Cowpox virus [3] = assay: Antiviral activity against TK+ cowpox virus delta crmA in HFF cells; format: functional, organism-based

Row | Compound | EC50 (Cowpox virus [1]) | EC50 (Vaccinia virus) | EC50 (Cowpox virus [2]) | CC50 (HFF) | EC50 (Cowpox virus [3])
1 | N#CC1=C(N)OC2=C(C(=O)CCC2)C1c1cn([C@H]2C[C@@H](O)[C@@H](CO)O2)c(=O)[nH]c1=O (stereo not given in full) | 2 µM | 4.6 µM | 28 µM | > 300 µM | 0.8 µM
2 | Nc1ccn(C[C@@H](CO)OCP(=O)(O)O)c(=O)n1 [CIDOFOVIR] | 40 µM | 24 µM | 5.2 µM | > 317 µM | 3.3 µM
3 | O=c1[nH]c(=O)n([C@H]2C[C@H](O)[C@@H](CO)O2)cc1I [IDOXURIDINE] | 2 µM | 6 µM | 27 µM | > 260 µM | 0.4 µM
